Assays:
human red blood cells [1] = assay: micro-RNA mir-16 release from red blood cells; type: cell-based; details: pH 5.4; 5 μM peptide, human RBCs, 37 °C, mir-16 by stem-loop qPCR on supernatant
human red blood cells [2] = assay: ATP release from red blood cells; type: cell-based; details: 5 μM peptide, human RBCs, 37 °C, ATPLite kit on supernatant
[3] = Sedimentation equilibrium analytical ultracentrifugation in aqueous buffer; type: physicochemical; details: for apparent MW, AUC single-species fit: 150 mM NaCl, 25 °C, 35-50 krpm, global fit; for apparent MW, AUC single-species fit / aggregation state (apparent MW/peptide MW), AUC / –log(Kdissociation), monomer–hexamer equilibrium, AUC: 100 μM peptide; for –log(Kdissociation), monomer–hexamer equilibrium, AUC: error = SD of fit
[4] = Size-exclusion chromatography, association state in aqueous buffer; type: physicochemical; details: for apparent molecular weight, SEC: 150 mM NaCl, Superdex 75, 25 °C, 100 μM peptide
[5] = Circular dichroism thermal denaturation; type: physicochemical; details: for [PSPF-EKG] at 50% folded and 300 K: calculated from the CD fit; for Tm of thermal denaturation by CD: reference concentration 4 μM
[6] = AUC self-association in C-14 betaine micelles; type: physicochemical; details: 8 mM C-14 betaine, pH 7.4 and 5.5, peptide/betaine 1:50, 1:100, 1:200
Summary of the method: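 Sedimentation equilibrium run at 25 °C at 35, 40, 45 and 50 krpm. Test compound was dissolved in C-14 betaine micelles in 150 mM NaCl and 50 mM sodium phosphate. D2O was added to match micelle density: 17% at pH 7.4 and 22% at pH 5.5. Data were fitted by single-species and monomer–trimer equilibrium models.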

Row | Substance | % miRNA at 5 μM, RBC lysis assay (human red blood cells [1]) | % ATP at 5 μM, RBC lysis assay (human red blood cells [2]; pH 5.4) | % ATP at 5 μM, RBC lysis assay (human red blood cells [2]; pH 7.5) | further results
1 | WSDLAKA LSDLAKA LSDLAKA LSDLAKA [PSPF-DKA] | 0.79 % relative to Triton X-100 controls | 5.79 % relative to Triton X-100 controls | 4.64 % relative to Triton X-100 controls | 
2 | WSDLAKG LSDLAKG LSDLAKG LSDLAKG [PSPF-DKG] | 7.47 % relative to Triton X-100 controls | 24.1 % relative to Triton X-100 controls | 7.54 % relative to Triton X-100 controls | apparent MW, AUC single-species fit ([3]; pH 5.5, 50 mM MES): 24 000 Da; association state n suggested by AUC single-species fitting ([3]; pH 7.4): 6; apparent MW, AUC single-species fit ([3]; pH 7.4, 50 mM Tris): 17 000 Da; aggregation state (apparent MW/peptide MW), AUC ([3]; pH 7.4): 6.0; –log(Kdissociation), monomer–hexamer equilibrium, AUC ([3]; pH 7.4): 28.7 ± 0.4; aggregation state n (apparent MW fold over single peptide MW), SEC ([4]; pH 5.5): only a poorly defined peak
3 | WSDLAQA LSDLAQA LSDLAQA LSDLAQA [PSPF-DQA] |  |  | 3.81 % relative to Triton X-100 controls | 
4 | WSDLAQG LSDLAQG LSDLAQG LSDLAQG [PSPF-DQG] | 0.16 % relative to Triton X-100 controls | 8.61 % relative to Triton X-100 controls | 3.21 % relative to Triton X-100 controls | 
5 | WSELAKA LSELAKA LSELAKA LSELAKA [PSPF-EKA] | 0.21 % relative to Triton X-100 controls | 3.66 % relative to Triton X-100 controls | 2.02 % relative to Triton X-100 controls | 
6 | WSELAKG LSELAKG LSELAKG LSELAKG [PSPF-EKG] |  | 27.3 % relative to Triton X-100 controls | 3.38 % relative to Triton X-100 controls | increase of free energy of the helical bundle as pH decreases from 7.4 to 5.5 ([3]; AUC): 0.7 kcal/mol peptide; association state n suggested by AUC single-species fitting ([3]; pH 5.5): 6; apparent MW, AUC single-species fit ([3]; pH 5.5, 50 mM MES): 16 000 Da; aggregation state (apparent MW/peptide MW), AUC ([3]; pH 5.5): 5.5; –log(Kdissociation), monomer–hexamer equilibrium, AUC ([3]; pH 5.5): 24.8 ± 0.1; association state n suggested by AUC single-species fitting ([3]; pH 7.4): 6; apparent MW, AUC single-species fit ([3]; pH 7.4, 50 mM Tris): 18 000 Da; aggregation state (apparent MW/peptide MW), AUC ([3]; pH 7.4): 6.2; –log(Kdissociation), monomer–hexamer equilibrium, AUC ([3]; pH 7.4): 28.0 ± 0.4; decrease of Tm from pH 7.4 to pH 5.5 ([5]; CD thermal denaturation): 5.6 K; [PSPF-EKG] at 50% folded and 300 K ([5]; pH 5.5): 0.31 µM; Tm of thermal denaturation by CD ([5]; pH 5.5): 333.4 ± 0.1 K; [PSPF-EKG] at 50% folded and 300 K ([5]; pH 7.4): 0.14 µM; Tm of thermal denaturation by CD ([5]; pH 7.4): 339.0 ± 0.1 K; apparent molecular weight, SEC ([4]; pH 5.5, 50 mM MES): 15 000 Da; apparent molecular weight, SEC ([4]; pH 7.4, 50 mM Tris): 19 000 Da; self-association in detergent micelles [6]: weakly associates in detergent micelles
7 | WSELAQA LSELAQA LSELAQA LSELAQA [PSPF-EQA] | 0.02 % relative to Triton X-100 controls | 3.61 % relative to Triton X-100 controls | 3.69 % relative to Triton X-100 controls | 
8 | WSELAQG LSELAQG LSELAQG LSELAQG [PSPF-EQG] | 2.64 % relative to Triton X-100 controls | 9.52 % relative to Triton X-100 controls | 3.36 % relative to Triton X-100 controls | 
9 | WSHLAKA LSHLAKA LSHLAKA LSHLAKA [PSPF-HKA] | 0.02 % relative to Triton X-100 controls | 5.7 % relative to Triton X-100 controls | 0.93 % relative to Triton X-100 controls | 
10 | WSHLAKG LSHLAKG LSHLAKG LSHLAKG [PSPF-HKG] | 0.44 % relative to Triton X-100 controls |  | 32.1 % relative to Triton X-100 controls | 
11 | WSHLAQA LSHLAQA LSHLAQA LSHLAQA [PSPF-HQA] | 1.43 % relative to Triton X-100 controls |  | 6.17 % relative to Triton X-100 controls | 
12 | WSHLAQG LSHLAQG LSHLAQG LSHLAQG [PSPF-HQG] | 0.64 % relative to Triton X-100 controls |  | 5.69 % relative to Triton X-100 controls | 

Source: PMC4843813 (ACS chemical biology, 2015)
